Screening results: PubChem BioAssay, Sanford-Burnham Center for Chemical Genomics
Sampled rows, rich in hits. Any-hit rate of the full collection: about 4.4%.
MPTP block = blocks calcium-induced mitochondrial swelling; isolated mouse mitochondria, Ca2+ swelling absorbance, 30 min; inhibition, % at 10 µM; hit rate 1.4% among 360,000;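 active = inhibition of 50% or more, scaled per plate between neutral and stimulator controls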;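 also: 0% = DMSO wells given calcium and 100% = 1 mM EGTA wells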
NR3A LBD binder = modulates the human NR3A ligand-binding domain. Tm shift relative to glycine control, % at 25 µM. hit rate 2.5% among 340,000. NR3A LBD differential scanning fluorimetry, Tm shift; 0% = protein alone, 100% = glycine-bound protein;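 active = melting temperature shift of at least 10% of the positive control shift, at one fixed dose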
SENP1 inh = blocks the human SENP1 SUMO protease catalytic domain. hit rate 0.21% among 360,000. recombinant SENP1 catalytic domain, CyPet-SUMO1-YPet FRET cleavage. inhibition, % at 10 µM. Q9P0U3;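 active = inhibition at least 30% at 10 µM, raw YFP signal under a set limit, fluorescence ratio 0.5 to 1.5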;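 also: 0% = enzyme with DMSO and 100% = no enzyme wells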
Target sequence (Q9P0U3 419-644 limits assumed): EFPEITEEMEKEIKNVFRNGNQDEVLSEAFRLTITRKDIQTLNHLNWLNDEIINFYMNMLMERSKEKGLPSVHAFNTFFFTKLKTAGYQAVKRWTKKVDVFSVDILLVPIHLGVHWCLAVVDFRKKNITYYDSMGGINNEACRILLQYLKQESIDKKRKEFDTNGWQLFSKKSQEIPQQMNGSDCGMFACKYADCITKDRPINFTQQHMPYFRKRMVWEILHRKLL
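System: Recombinant human SENP1 catalytic domain, His6-tagged | Incubation: Enzyme reaction for 50 min at room temperature, dark | Medium: Tris pH 8 with BME, BSA, NP40 and catalase | Also added: 25 nM SUMO1 FRET substrate | Compound: 10 µM single point, 0.5% DMSO | Measured by: FRET fluorescence in CFP and YFP emission channels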
EBI2 block = blocks human EBI2 receptor beta-arrestin signaling. hit rate 0.81% among 360,000. inhibition, % at 5 µM. P32249. EBI2 beta-arrestin recruitment, luminescence, 7a,25-OHC stimulated. AID 651636; in the data active = inhibition above about 38%;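 also: enzyme fragment complementation signal reports receptor beta-arrestin coupling in cells; 0% = agonist plus DMSO wells and 100% = wells without agonist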
Target sequence (P32249 whole entry, looked up, the tested form may be a part): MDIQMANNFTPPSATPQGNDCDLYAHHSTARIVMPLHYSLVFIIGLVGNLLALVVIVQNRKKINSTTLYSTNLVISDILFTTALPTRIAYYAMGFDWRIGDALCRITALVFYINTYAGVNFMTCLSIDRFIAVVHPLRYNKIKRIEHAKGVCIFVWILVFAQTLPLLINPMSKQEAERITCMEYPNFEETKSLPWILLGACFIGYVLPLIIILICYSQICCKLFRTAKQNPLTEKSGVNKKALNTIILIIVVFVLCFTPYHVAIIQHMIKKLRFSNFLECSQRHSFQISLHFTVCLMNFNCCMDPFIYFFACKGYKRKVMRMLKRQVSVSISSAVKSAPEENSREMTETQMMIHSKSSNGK
EBI2 conf = EBI2 (human) antagonism, single concentration confirmation; EBI2 beta-arrestin luminescence, 7a,25-OHC antagonism; inhibition, % at 5 µM; shares compounds with EBI2 block; hit rate 29% among 2,400;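 active = inhibition of at least 50%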
EBI2 ag = activates EBI2, counter-screen for EBI2 antagonists | shares compounds with EBI2 block | EBI2-expressing cells, agonist mode, luminescence, 60 min; 0% vehicle, 100% 7α,25-dihydroxycholesterol control | activation, % at 5 µM | 2,400 tested, under 10 active | AID 652000;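 active = activation of at least 50%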
bGal cs = counter-screen for EBI2 antagonists: E. coli beta-galactosidase inhibition; hit rate 1% among 2,400; shares compounds with EBI2 block; purified beta-galactosidase, luminescent Galacton Star, 15 min; inhibition, % at 5 µM;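 active = replicate-average signal at least 3 plate SD below neutral wells, shown as high inhibition, flagging enzyme-inhibiting false positives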;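 also: 0% = DMSO wells with enzyme and 100% = wells lacking enzyme; higher means stronger loss of beta-gal luminescence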
* marks the source's active call; other numbers are inactive results; / = not tested or not shown.

SMILES	MPTP block	NR3A LBD binder	SENP1 inh	EBI2 block	EBI2 conf	EBI2 ag	bGal cs
COc1ccc(NC(=S)Nc2cc(C(F)(F)F)ccc2F)cc1	20	-7	0	43*	8	0	-11
Cc1ccc(-c2nnc(-c3cccc4ccccc34)o2)cc1	1	-2	2	28	/	/	/
O=C1NC(=Nc2ccccc2)S/C1=C\c1cccnc1	4	-3	1	45*	51*	-1	-6
O=C(c1cc(-c2ccccc2)n[nH]1)N1CCN(S(=O)(=O)c2ccccc2)CC1	0	-3	0	59*	23	0	-15
O=C(CCC1CCCC1)N1CCN(C(=O)COc2ccccc2)CC1	1	1	1	28	/	/	/
COc1ccc([C@H]2CC(=O)C=C(c3ccc4ccn(C)c4c3)C2)cc1	0	-14	1	73*	44	1	4
COc1ccccc1-c1cn[nH]c1-c1ccc(OCc2ccccc2)cc1O	6	7	1	19	/	/	/
CCOC(=O)C(=O)/C(C#N)=C/Nc1ccc(F)cc1	-2	2	7	-12	/	/	/
CCc1nc2c(OCCOC)cccn2c1N(C)C(=O)c1ccc(C)cc1	-1	/	1	-3	/	/	/
COC(=O)C1=C(C)N(Cc2ccccc2)C(=NCc2ccc(OC)cc2)N[C@H]1c1cccc(F)c1	0	-2	-1	-22	/	/	/
Cc1ccc(C2CC(c3ccc(Cl)cc3)=NNC2=O)cc1 (centres undefined)	0	0	2	50*	44	0	8
Cc1c(Cl)cccc1NC(=O)CSc1nc(=O)n(CCCN2CCOCC2)c2c1CCC2	1	1	0	1	/	/	/
NN/C(=C\[N+](=O)[O-])Nc1ccccc1	3	-2	0	0	/	/	/
Clc1nnc(N/N=C/c2ccccc2)c2ccccc12	0	-16	2	-12	/	/	/
CC(=O)C(Sc1ccc2nnc(-c3cccnc3)n2n1)C(C)=O	0	-1	1	1	/	/	/
CSc1ncc(C(=O)Nc2ccc(C(C)=O)cc2)c(C)n1	0	-1	-13	12	/	/	/
CCCN(CCC)Cc1c(C(=O)N/N=C/c2cccs2)nnn1-c1nonc1N	0	-13	2	2	/	/	/
CCOc1nsc(OCC)n1	0	1	2	-7	/	/	/
CC(=O)Nc1ccc(Nc2cc(C)nc3c(-c4ccc(Cl)cc4)c(C)nn23)cc1	0	-5	1	46*	44	1	-4
N=c1c(-c2nc3ccccc3[nH]2)cc(C(=O)c2ccco2)nn1-c1ccccc1	13	-8	-9	24	/	/	/
Nc1c(C(=O)Nc2ccc3c(c2)OCCO3)nnn1Cc1ccc(Cl)cc1	-1	4	1	12	/	/	/
CCOCCCn1c(=S)[nH]c2cc(C(=O)NCC(OC)OC)ccc2c1=O	-1	0	6	-2	/	/	/
OCCNCCCCOc1cccc(Br)c1	5	2	-1	-1	/	/	/
CC(=O)c1ccc(OCC(=O)N2CCN(S(=O)(=O)c3ccc(Br)s3)CC2)cc1	-2	2	-1	69*	39	0	12
Cc1ccc(C)c(N2CCN(C(=O)c3cc4sccc4n3C)CC2)c1	-1	-2	-35	74*	34	-1	-9
SMILES	MPTP block	NR3A LBD binder	SENP1 inh	EBI2 block	EBI2 conf	EBI2 ag	bGal cs
O=C(COc1cccc(-n2cnnn2)c1)Nc1ccccc1	0	-47	-1	4	/	/	/
O=C(NCc1ccco1)c1cc([N+](=O)[O-])ccc1N1CCCCC1	3	-2	-1	53*	39	1	3
CN(C)c1ccc(C(CNC(=O)c2ccccc2)c2c[nH]c3ccccc23)cc1 (centres undefined)	0	-4	-8	11	/	/	/
Cc1[nH]c(-c2ccc(F)cc2)cc1C(=O)N1CCN(c2cccc(Cl)c2)CC1	0	-4	0	91*	61*	-2	-10
C=CCn1c(COc2ccc(F)cc2)nnc1SCC(=O)NC1CC1	-1	0	-1	-7	/	/	/
COc1cc(NC(=O)N2CCc3nc(Nc4cc(Cl)cc(Cl)c4)ncc3C2)cc(OC)c1OC	0	/	-20	47*	7	0	-15
COc1ccc(-c2ccc(C(=O)Nc3cccc(C(F)(F)F)c3)c3occc23)c(C)c1	1	/	-1	43*	9	-2	-12
COc1ccc(S(=O)(=O)Nc2ccc3cn[nH]c3c2)cc1C	0	-3	0	9	/	/	/
CCOC(=O)/C=C/c1ccccc1S(=O)(=O)NC(C)(C)C	0	-1	2	-5	/	/	/
Cc1ccc(CNC(=O)C2CCN(S(=O)(=O)c3c(C)noc3C)CC2)cc1	0	0	3	47*	18	1	-10
CCc1nc2ccc(C(=O)NCCOc3ccc(OC)cc3)cn2c1N(C)CCCc1ccccc1	0	/	-6	58*	43	-1	-8
Cc1ccc(C2=NN(C(=O)C3CCCO3)C(c3ccco3)C2)cc1 (centres undefined)	-1	0	-18	-9	/	/	/
Cc1ccc(C)c(S(=O)(=O)N2CCN(C(=O)c3ccc4ccccc4n3)CC2)c1	-1	1	1	50*	41	1	4
O=P(O)(OCc1ccccc1)OCc1ccccc1	2	2	0	4	/	/	/
COc1ccc(NC2=CC(=O)CC(c3ccccc3)C2)cc1 (centres undefined)	0	1	1	52*	31	2	13
CCOC(=O)N(Cc1ccccc1)Cc1ccc(C(=O)N[C@@H](Cc2ccccc2)C(=O)O)cc1	3	3	0	0	/	/	/
COc1ccc(S(=O)(=O)NCC(=O)N(CC2CCCO2)C(C(=O)NC2CCCC2)C(C)C)cc1 (centres undefined)	0	1	-1	-7	/	/	/
COc1ccc(N/N=C(/N=Nc2nc(C)cc(=O)[nH]2)c2ccccc2)cc1	1	-2	5	22	/	/	/
O=C(NCc1ccc(Cl)cc1)C1CCN(C(=O)c2ccc(Cl)cc2)CC1	0	1	2	45*	26	0	11
O=C(NCCCO)C(=O)c1c(-c2ccccc2)cc2ccccn12	-1	0	1	4	/	/	/
